{
  "source": "ChEMBL document CHEMBL2202989",
  "about": "“New adamantane phenylalkylamines with σ-receptor binding affinity and anticancer activity, associated with putative antagonism of neuropathic pain” (J Med Chem, 2012)",
  "key": {"PC-3 [1]": {"system": "PC-3", "test": "Induction of apoptosis in human PC3 cells assessed as late apoptosis at 0.5 uM using annexin V/7-AAD by FACS analysis (reference value: 3 %)", "format": "functional"}, "BXPC-3 [2]": {"system": "BXPC-3", "test": "Induction of apoptosis in human BxPC3 cells assessed as late apoptosis at 50 uM using annexin V/7-AAD by FACS analysis (reference value: 9 %)", "format": "functional", "outline": "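Cells plated 24 h before treatment, then exposed 24 h to 0.5, 5, 15 or 50 μM compound (final DMSO 0.5%); vehicle controls included. Cells scraped and stained with annexin V-FITC and 7-AAD for 15 min on ice in the dark. Flow cytometry with 488 nm excitation, 10,000 gated cells. Early apoptosis was annexin V+/7-AAD−, late was annexin V+/7-AAD+.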"}, "PC-3 [3]": {"system": "PC-3", "test": "Cell cycle arrest in human PC3 cells assessed as accumulation at G1 phase at 15 uM after 24 hrs using propidium iodide staining by FACS analysis (reference value: 36 %)", "format": "functional"}, "PC-3 [4]": {"system": "PC-3", "test": "Cell cycle arrest in human PC3 cells assessed as accumulation at G2 phase at 5 uM after 24 hrs using propidium iodide staining by FACS analysis (reference value: 12 %)", "format": "functional"}, "PC-3 [5]": {"system": "PC-3", "test": "Cell cycle arrest in human PC3 cells assessed as accumulation at >G2/M phase at 15 uM after 24 hrs using propidium iodide staining by FACS analysis (reference value: 6 %)", "format": "functional"}, "BXPC-3 [6]": {"system": "BXPC-3", "test": "Growth inhibition of human BxPC3 cells after 48 hrs by SRB assay", "format": "functional", "conditions": "BXPC-3, 48 h", "outline": "(§1)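 Cells grown in RPMI 1640 with 5% heat-inactivated FCS, 2 mM L-glutamine and antibiotics, 37 °C, 5% CO2. Seeded at 3500–30000 cells/well and left 24 h before dosing. DMSO solutions added at 10-fold dilutions from 100 to 0.01 μM for 48 h. Cells TCA-fixed and SRB-stained, absorbance read at 540 nm; GI50 derived against the time-zero plate.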"}, "IGROV-1 [7]": {"system": "IGROV-1", "test": "Induction of apoptosis in human IGROV1 cells assessed as late apoptosis at 5 uM using annexin V/7-AAD by FACS analysis (reference value: 5 %)", "format": "functional"}, "NHDF": {"system": "NHDF", "test": "(§2) Growth inhibition of human NHDF cells after 48 hrs by SRB assay", "format": "cell-based", "conditions": "nhdf, 48 h", "outline": "as §1"}, "[8]": {"test": "as §2", "format": "cell-based", "conditions": "NHDF cells", "outline": "as §1"}, "IGROV-1 [9]": {"system": "IGROV-1", "test": "Induction of apoptosis in human IGROV1 cells assessed as early apoptosis at 0.5 uM using annexin V/7-AAD by FACS analysis (reference value: 9 %)", "format": "functional"}, "PC-3 [10]": {"system": "PC-3", "test": "Cell cycle arrest in human PC3 cells assessed as accumulation at >G2/M phase at 50 uM after 24 hrs using propidium iodide staining by FACS analysis (reference value: 6 %)", "format": "functional"}, "IGROV-1 [11]": {"system": "IGROV-1", "test": "Cell cycle arrest in human IGROV1 cells assessed as accumulation at G2 phase at 5 uM after 24 hrs using propidium iodide staining by FACS analysis (reference value: 19 %)", "format": "functional"}, "Mus musculus [12]": {"system": "Mus musculus", "test": "Analgesic activity in CD1 mouse neuropathic pain model assessed as reduction in paw licking time at 50 mg/kg, po administered 1 hr prior to formalin challenge in presence of paclitaxel", "format": "functional, organism-based", "set-up": "dose 50 mg/kg", "outline": "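CD1 male mice (34−40 g), free access to food and water, were given paclitaxel 6 mg/kg ip once in saline on day 0. On day 14 the test compound was given orally 1 h before formalin was injected into the hind paw. Time spent licking and biting the injected paw and leg was recorded at 0−5 and 35−40 min after formalin.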"}, "BXPC-3 [13]": {"system": "BXPC-3", "test": "Induction of apoptosis in human BxPC3 cells assessed as late apoptosis at 5 uM using annexin V/7-AAD by FACS analysis (reference value: 9 %)", "format": "functional"}, "BXPC-3 [14]": {"system": "BXPC-3", "test": "Cell cycle arrest in human BxPC3 cells assessed as accumulation at G2 phase at 50 uM after 24 hrs using propidium iodide staining by FACS analysis (reference value: 12 %)", "format": "functional", "outline": "(§3)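 Cells were plated 24 h before treatment and exposed for 24 h at final 0.5, 5, 15 and 50 μM in 0.5% DMSO, against vehicle-treated controls. Cells were then trypsinised and fixed in cold ethanol for 3 h at 4 °C. They were stained in a mix of RNase (200 μg/mL) and PI (1 mg/mL) for 45 min at room temperature in the dark. Flow cytometry used 488 nm excitation and 10 000 gated cells. Phase percentages were assigned from DNA content.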"}, "BXPC-3 [15]": {"system": "BXPC-3", "test": "Cell cycle arrest in human BxPC3 cells assessed as accumulation at G1 phase at 50 uM after 24 hrs using propidium iodide staining by FACS analysis (reference value: 41 %)", "format": "functional", "outline": "as §3"}, "BXPC-3 [16]": {"system": "BXPC-3", "test": "Cell cycle arrest in human BxPC3 cells assessed as accumulation at S phase at 15 uM after 24 hrs using propidium iodide staining by FACS analysis (reference value: 33 %)", "format": "functional", "outline": "as §3"}, "PC-3 [17]": {"system": "PC-3", "test": "Growth inhibition of human PC3 cells after 48 hrs by SRB assay", "format": "functional", "conditions": "PC-3, 48 h", "outline": "as §1"}, "MCF7": {"system": "MCF7", "test": "Growth inhibition of human MCF7 cells after 48 hrs by SRB assay", "format": "functional", "conditions": "MCF7, 48 h", "outline": "as §1"}, "PC-3 [18]": {"system": "PC-3", "test": "Induction of apoptosis in human PC3 cells assessed as early apoptosis at 0.5 uM using annexin V/7-AAD by FACS analysis (reference value: 5 %)", "format": "functional"}, "BXPC-3 [19]": {"system": "BXPC-3", "test": "Cell cycle arrest in human BxPC3 cells assessed as accumulation at S phase at 5 uM after 24 hrs using propidium iodide staining by FACS analysis (reference value: 33 %)", "format": "functional", "outline": "as §3"}, "HL-60(TB)": {"system": "HL-60(TB)", "test": "Growth inhibition of human HL-60(TB) cells after 48 hrs by SRB assay", "format": "functional", "conditions": "HL-60, 48 h", "outline": "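Cells kept in RPMI 1640 with 5% FCS at 37 °C, 5% CO2, and seeded 24 h before dosing. Compound given from DMSO at 10-fold dilutions, 100 to 0.01 μM, for 48 h. Cells fixed with TCA, stained with SRB, absorbance read at 540 nm. GI50 taken from a time-zero plate.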"}, "IGROV-1 [20]": {"system": "IGROV-1", "test": "Cell cycle arrest in human IGROV1 cells assessed as accumulation at >G2/M phase at 15 uM after 24 hrs using propidium iodide staining by FACS analysis (reference value: 21 %)", "format": "functional", "outline": "as §3"}, "BXPC-3 [21]": {"system": "BXPC-3", "test": "Cell cycle arrest in human BxPC3 cells assessed as accumulation at sub G1 phase at 50 uM after 24 hrs using propidium iodide staining by FACS analysis (reference value: 9 %)", "format": "functional", "outline": "as §3"}, "Mus musculus [22]": {"system": "Mus musculus", "test": "Toxicity in SCID mouse assessed as body weight loss at 40 to 55 mg/kg, ip for 2 to 3 weeks", "format": "organism-based", "set-up": "route intraperitoneal", "conditions": "in vivo", "outline": "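CD-1 (male and female) and SCID mice dosed ip at 40−55 mg/kg in 5% Tween 80 for chronic 2−3 week regimens. Deaths and body weight loss compared with vehicle (Tween 80 or Cremophor) and reference-drug groups. Weight loss, neurological, behavioral and dietary changes recorded as toxicity signs.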"}, "BXPC-3 [23]": {"system": "BXPC-3", "test": "Induction of apoptosis in human BxPC3 cells assessed as healthy cells at 15 uM using annexin V/7-AAD by FACS analysis (reference value: 79 %)", "format": "functional"}, "IGROV-1 [24]": {"system": "IGROV-1", "test": "Induction of apoptosis in human IGROV1 cells assessed as late apoptosis at 15 uM using annexin V/7-AAD by FACS analysis (reference value: 5 %)", "format": "functional"}, "[25]": {"conditions": "read-out: LC50 (the source's name)"}},
  "note": "Active and inactive are the calls of the source. No cut-off for these calls is given here.",
  "data": [
    {"smiles": "CN1CCN(CCCc2ccc(C(c3ccccc3)C34CC5CC(CC(C5)C3)C4)cc2)CC1", "note": "(stereo unspecified)", "values": [
      {"measurement": "Activity", "setting": "PC-3 [1]", "value": 1, "unit": "%"},
      {"measurement": "Activity", "setting": "BXPC-3 [2]", "value": 44, "unit": "%"},
      {"measurement": "Activity", "setting": "PC-3 [3]", "value": 25, "unit": "%"},
      {"measurement": "Activity", "setting": "PC-3 [4]", "value": 10, "unit": "%"},
      {"measurement": "Activity", "setting": "PC-3 [5]", "value": 7, "unit": "%"},
      {"measurement": "GI50", "setting": "BXPC-3 [6]", "value": 3.41, "unit": "µM"},
      {"measurement": "LC50", "setting": "BXPC-3 [6]", "value": 0.0088, "unit": "µM"},
      {"measurement": "TGI", "setting": "BXPC-3 [6]", "value": 6.1, "unit": "µM"},
      {"measurement": "Activity", "setting": "IGROV-1 [7]", "value": 5, "unit": "%"},
      {"measurement": "LC50", "setting": "NHDF", "value": 100, "unit": "µM"},
      {"measurement": "TGI", "setting": "NHDF", "value": 78.2, "unit": "µM"},
      {"measurement": "GI50 at 48 h", "setting": "[8]", "value": 9.68, "unit": "µM"},
      {"measurement": "Activity", "setting": "IGROV-1 [9]", "value": 8, "unit": "%"},
      {"measurement": "Activity", "setting": "PC-3 [10]", "value": 17, "unit": "%"},
      {"measurement": "Activity", "setting": "IGROV-1 [11]", "value": 21, "unit": "%"},
      {"measurement": "Activity", "setting": "Mus musculus [12]", "value": "Active"},
      {"measurement": "Activity", "setting": "BXPC-3 [13]", "value": 10, "unit": "%"},
      {"measurement": "Activity", "setting": "BXPC-3 [14]", "value": 9, "unit": "%"},
      {"measurement": "Activity", "setting": "BXPC-3 [15]", "value": 31, "unit": "%"},
      {"measurement": "Activity", "setting": "BXPC-3 [16]", "value": 27, "unit": "%"},
      {"measurement": "GI50", "setting": "PC-3 [17]", "value": 3.43, "unit": "µM"},
      {"measurement": "TGI", "setting": "PC-3 [17]", "value": 6.72, "unit": "µM"},
      {"measurement": "CC50", "setting": "PC-3 [17]; [25]", "value": 0.01, "unit": "µM"},
      {"measurement": "GI50", "setting": "MCF7", "value": 3.2, "unit": "µM"},
      {"measurement": "TGI", "setting": "MCF7", "value": 6.1, "unit": "µM"},
      {"measurement": "CC50", "setting": "MCF7; [25]", "value": 0.009, "unit": "µM"},
      {"measurement": "Activity", "setting": "PC-3 [18]", "value": 3, "unit": "%"},
      {"measurement": "Activity", "setting": "BXPC-3 [19]", "value": 23, "unit": "%"},
      {"measurement": "GI50", "setting": "HL-60(TB)", "value": 0.00402, "unit": "µM"},
      {"measurement": "TGI", "setting": "HL-60(TB)", "value": 0.00788, "unit": "µM"},
      {"measurement": "CC50", "setting": "HL-60(TB); [25]", "value": 0.1, "unit": "µM"},
      {"measurement": "Activity", "setting": "IGROV-1 [20]", "value": 17, "unit": "%"},
      {"measurement": "Activity", "setting": "BXPC-3 [21]", "value": 23, "unit": "%"},
      {"measurement": "Activity", "setting": "Mus musculus [22]", "value": "Non-toxic"},
      {"measurement": "Activity", "setting": "BXPC-3 [23]", "value": 35, "unit": "%"},
      {"measurement": "Activity", "setting": "IGROV-1 [24]", "value": 20, "unit": "%"}
    ]}
  ]
}
